Results published in ChEMBL document CHEMBL1152597, “Push-pull benzothiazole derivatives as probes for detecting beta-amyloid plaques in Alzheimer's brains” (Bioorg Med Chem, 2009).
pIC50: −log10 of the molar value. Activity calls are given as the source filed them. The calls are words filed in the database; no cut-off is given here.

Key:
[1] = Inhibition of amyloid beta (1-42) aggregation by thioflavin T competition binding experiment
[2] = biological target: Amyloid-beta precursor protein (Homo sapiens) (UniProt P05067); assay: Binding affinity to beta-amyloid plaques in Alzheimer's disease patient temporal cortex by immunohistochemical staining; type: tissue-based
Amyloid-beta precursor protein (Homo sapiens), sequence (P05067 whole entry): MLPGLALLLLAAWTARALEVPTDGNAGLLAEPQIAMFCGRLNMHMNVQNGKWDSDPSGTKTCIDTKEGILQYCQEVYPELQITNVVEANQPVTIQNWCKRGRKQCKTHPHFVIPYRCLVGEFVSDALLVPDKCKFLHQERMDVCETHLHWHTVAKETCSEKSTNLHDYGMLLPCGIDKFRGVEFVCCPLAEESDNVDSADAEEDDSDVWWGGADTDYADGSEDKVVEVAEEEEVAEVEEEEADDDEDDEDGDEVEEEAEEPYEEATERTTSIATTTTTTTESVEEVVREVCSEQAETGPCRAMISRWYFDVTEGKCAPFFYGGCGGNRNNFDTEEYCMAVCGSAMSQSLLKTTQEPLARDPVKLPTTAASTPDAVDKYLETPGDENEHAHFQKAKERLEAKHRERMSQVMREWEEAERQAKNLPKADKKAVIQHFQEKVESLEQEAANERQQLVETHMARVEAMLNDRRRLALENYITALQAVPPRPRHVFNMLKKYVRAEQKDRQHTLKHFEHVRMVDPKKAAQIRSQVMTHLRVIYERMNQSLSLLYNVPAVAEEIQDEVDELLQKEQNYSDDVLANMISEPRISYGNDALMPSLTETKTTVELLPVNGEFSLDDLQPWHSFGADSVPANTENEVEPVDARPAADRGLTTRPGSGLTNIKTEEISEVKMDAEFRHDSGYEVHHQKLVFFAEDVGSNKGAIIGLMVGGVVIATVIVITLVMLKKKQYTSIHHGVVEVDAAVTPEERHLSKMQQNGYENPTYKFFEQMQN
Method in brief: (§1)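 Probe staining was done on 5 µm sections of temporal cortex from AD brain and from adult normal brain, read by fluorescence microscopy. Serial sections were immunostained with anti-Aβ antibodies to compare the plaque staining pattern.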

Mus musculus [3] = organism: Mus musculus; assay: Binding affinity to beta-amyloid plaques in Alzheimer's disease Tg2576 mouse brain by thioflavin S staining; type: tissue-based
Method in brief: (§2)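 Tg2576 (female, 27-month-old) and wild-type (female, 27-month-old) mouse brains were cut into 10 µm serial sections. Sections were incubated 10 min with probe in 50% EtOH, washed twice for 1 min in 50% EtOH and examined by fluorescence microscopy. Serial sections were counterstained with thioflavin S to confirm plaques.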

Mus musculus [4] = organism: Mus musculus; assay: Binding affinity to beta-amyloid plaques in wild type mouse assessed as accumulation in brain by thioflavin S staining; type: tissue-based; method in brief: as §2
[5] = biological target: Amyloid-beta precursor protein (Homo sapiens) (UniProt P05067); assay: Binding affinity to beta-amyloid plaques in normal patient brain section by immunohistochemical staining; method in brief: as §1

Row | pIC50 [1] | Structure (SMILES) | Activity [2] | Activity (Mus musculus [3]) | Activity (Mus musculus [4]) | Activity [5]
1 | 6.17 | [11CH3]Nc1ccc(-c2nc3ccc(O)cc3s2)cc1 [PITTSBURGH COMPOUND B] |  |  |  | 
2 | 6.96 | CN(C)c1ccc2nc(/C=C/c3ccc(C=C(C#N)C#N)cc3)sc2c1 | Active | Active | inactive | inactive

Row | Structure (SMILES) | pIC50 [1] | Activity [2] | Activity (Mus musculus [3]) | Activity (Mus musculus [4]) | Activity [5]
3 | CN(C)c1ccc2nc(C=C(C#N)C#N)sc2c1 | 6.92 | Active | Active | inactive | inactive
